Assay outcomes: PubChem, several laboratories
Myeloid diff MLP – compounds promoting myeloid differentiation; ER-HoxA9 myeloid progenitors, lysozyme-GFP differentiation, flow cytometry; calls only at 10 µM; actives 1% (n = 360,000);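 active means normalized GFP-positive differentiation at or above the plate's own cutoff, the solvent-only control mean plus 3 SD; inconclusive means no clear call, values can overlap the other calls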;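 further: cells exposed to compound for four days before flow analysis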
Vif imaging – HIV Vif inhibition; HEK293T cells, Vif self-association by quenched fluorescence, imaging, 24 h; inhibition, % at 7.49 µM; actives 0.35% (n = 340,000); AID 602346; in the data active means inhibition above about 50%, passing the limit was not always enough; inconclusive means no clear call, values can overlap the other calls; inactive means below about 31%
T cell modulator – T cell immune modulators affecting CD8 T cell-vesicle binding; AID 2052; response (vesicle binding), % at 7 µM; actives 0.068% (n = 330,000); 2C CD8+ T cell-vesicle binding, flow cytometry; stronger effect = lower value;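 active means response, share of CD8 T cells binding vesicles, and their 90th percentile fluorescence all below set limits, cut at about 80% in these data, passing the limit was not always enough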;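 further: values below 100% mean blocked vesicle binding to the CD8+ T cells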
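Benchmarks: naked versus QL9-loaded vesicles / Assay system: purified 2C TCR transgenic mouse naive CD8+ T cells / Technique: high-throughput flow cytometry with anti-B7-1 and anti-CD8 staining / Timing: Cell–vesicle co-incubation 1.5 h at 37 °C, staining 20 min on ice / Read-out: percent CD8+ FL2 mean versus row control / Probe or stimulus: QL9-loaded Drosophila micro-vesicles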
DSG3 Ab inh – blocks pemphigus antibody binding to human desmoglein-3; DSG3-coupled beads, scFv-anti-DSG3-GFP binding, flow cytometry; stronger effect = lower value; binding (percent of control), % at 10 µM; actives 0.48% (n = 310,000);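 active means binding more than 3 SD below its plate's average and above zero; inconclusive means below that plate limit but binding exactly zero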;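 further: hits lower antibody fragment binding to DSG3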
Target sequence (P32926 whole entry, looked up, the tested form may be a part): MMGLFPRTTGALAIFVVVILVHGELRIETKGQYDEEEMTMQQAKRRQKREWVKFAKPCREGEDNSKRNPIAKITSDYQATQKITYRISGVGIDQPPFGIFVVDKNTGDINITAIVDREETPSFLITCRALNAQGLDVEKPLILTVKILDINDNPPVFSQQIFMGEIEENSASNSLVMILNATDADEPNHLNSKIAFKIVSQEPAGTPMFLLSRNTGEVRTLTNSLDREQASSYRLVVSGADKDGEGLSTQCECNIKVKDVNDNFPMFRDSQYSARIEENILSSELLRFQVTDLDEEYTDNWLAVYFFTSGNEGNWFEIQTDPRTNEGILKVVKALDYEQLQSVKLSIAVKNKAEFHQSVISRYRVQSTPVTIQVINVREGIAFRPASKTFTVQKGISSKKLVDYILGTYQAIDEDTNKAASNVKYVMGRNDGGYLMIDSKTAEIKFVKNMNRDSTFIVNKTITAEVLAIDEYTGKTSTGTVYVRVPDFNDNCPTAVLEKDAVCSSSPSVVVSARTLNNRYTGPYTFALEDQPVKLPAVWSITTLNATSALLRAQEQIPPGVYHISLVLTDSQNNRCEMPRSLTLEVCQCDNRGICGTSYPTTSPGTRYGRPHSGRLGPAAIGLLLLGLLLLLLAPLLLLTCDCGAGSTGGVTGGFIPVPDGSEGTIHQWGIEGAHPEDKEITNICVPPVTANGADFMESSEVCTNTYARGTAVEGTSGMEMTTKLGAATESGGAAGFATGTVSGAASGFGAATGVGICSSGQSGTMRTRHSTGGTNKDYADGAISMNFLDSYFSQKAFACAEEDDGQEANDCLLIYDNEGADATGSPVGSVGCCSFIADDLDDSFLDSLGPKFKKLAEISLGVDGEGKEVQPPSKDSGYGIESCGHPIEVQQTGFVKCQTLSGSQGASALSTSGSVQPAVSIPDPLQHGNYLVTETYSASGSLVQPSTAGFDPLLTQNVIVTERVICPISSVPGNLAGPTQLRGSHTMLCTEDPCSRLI
Myeloid diff CP1 – myeloid differentiation induction; shares compounds with Myeloid diff MLP; ER-HoxA9 myeloid progenitors, GFP/Mac1 double-positive flow; actives 2% (n = 2,300); calls only; AID 651706;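 active means share of green or green-and-red cells above 9 and 9% in run 1 or 4 and 3% in run 2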
GFP autofluor – compound fluorescence in myeloid differentiation counter-screen | shares compounds with Myeloid diff MLP | ER-HoxA9 myeloid progenitors, no estrogen, GFP autofluorescence flow cytometry; vehicle wells 0%, positive control 100% | fluorescence response, % (no concentration beside the values) | actives 7.4% (n = 2,300) | AID 651707;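 active means over 5% cells positive for green fluorescent reporter, or over 2% positive for both it and APC stain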
Large screens that a line does not name were inactive (follow-up assays come after a bar, where shown). An excerpt weighted towards active compounds, which were near 1.7% of everything screened.

CCCCN1C(=O)C(=O)N(CC(=O)Nc2cc(Cl)ccc2OC)C1=O	none (no result: Vif imaging)
CCN(CC)c1cc(C)c2cc(NC(=O)c3cccs3)ccc2n1	none
COc1ccc(-c2cc(CNc3nc4cc(-c5ccccc5C)sc4c(=O)n3C)on2)cc1	none (no result: T cell modulator, DSG3 Ab inh)
COc1ccc(Cn2c(=O)oc3ccc(C)cc32)cc1OC	Myeloid diff MLP active | Myeloid diff CP1 inactive | GFP autofluor inactive
Cc1ccc2c(c1)CCCN2C(=O)c1ccc2c(c1)OCO2	none | Myeloid diff CP1 inactive | GFP autofluor inactive
CCOc1cccc(=O)c2c(C)oc(C)c12	none | Myeloid diff CP1 inactive | GFP autofluor inactive
c1cnc(N2CCN(c3nc4ccccc4n4cnnc34)CC2)nc1	none | Myeloid diff CP1 inactive | GFP autofluor inactive
O=C(Nc1ccc(N2CCOCC2)cc1)C1CC(=O)N(c2ccccc2)C1 (configuration not stated)	none
CC(C)NC(=O)Cn1nnc(-c2ccccc2)c1COc1ccc2ccccc2c1	none (no result: T cell modulator, DSG3 Ab inh)
CNc1ncnc2c1cnn2C1CCCCO1 (configuration not stated)	none (no result: T cell modulator)
CCN1CCN(Cc2cccc(Oc3ccc(Cl)cc3)c2)CC1	Myeloid diff MLP active | Myeloid diff CP1 inactive | GFP autofluor inactive
Cc1nn(C)cc1C(C(=O)NC1CCCCC1)N(Cc1ccccc1Cl)C(=O)c1cnccn1 (configuration not stated)	none
Cc1ccc(Cl)cc1N1CCN(C(=O)C2CCC(=O)N(C3CCCCCC3)C2)CC1 (configuration not stated)	Myeloid diff MLP active, DSG3 Ab inh inconclusive | Myeloid diff CP1 inactive | GFP autofluor inactive
C(=C\c1ccco1)/C1=NN(c2ccccc2)C(c2ccco2)C1 (configuration not stated)	Myeloid diff MLP active | Myeloid diff CP1 inactive | GFP autofluor inactive
O=C(CSc1nc(-c2ccccc2Cl)ns1)Nc1ccc2c(c1)OCO2	Myeloid diff MLP active | Myeloid diff CP1 inactive | GFP autofluor inactive
O=C(Nc1cccc(S(=O)(=O)N2CCCCC2)c1)c1ccc2c(=O)n3c(nc2c1)CCCCC3	none | Myeloid diff CP1 inactive | GFP autofluor inactive
O=C(NCCc1c[nH]c2ccccc12)c1ccc([N+](=O)[O-])o1	Myeloid diff MLP active (no result: T cell modulator) | Myeloid diff CP1 inactive | GFP autofluor inactive
COc1cc(CNc2ccc3[nH]c(=O)[nH]c3c2)ccc1OCc1ccccc1Cl	none | Myeloid diff CP1 inactive | GFP autofluor inactive
CN(C(=O)C(C)(C)C)[C@H]1C[C@H]2c3[nH]c4ccccc4c3CCN2C(=O)[C@H]1CO	none (no result: T cell modulator) | Myeloid diff CP1 inactive | GFP autofluor inactive
CC(=O)N1C[C@H]2CON(C)[C@H]2C[C@H]1c1ccccc1	none (no result: T cell modulator, DSG3 Ab inh)
CCCn1c(NC(=O)CCS(=O)(=O)c2ccc(C)cc2)nc2ccccc21	Myeloid diff MLP active | Myeloid diff CP1 inactive | GFP autofluor 27
O=C(NCCO)c1cccc(S(=O)(=O)N2CCCCC2)c1	none | Myeloid diff CP1 inactive | GFP autofluor inactive
CC(C)c1ccc([C@@H]2O[C@H](C)CC3=C2C(=O)OC(C)(C)O3)cc1	none (no result: Vif imaging, T cell modulator, DSG3 Ab inh)
COc1ccc(C(=O)Nc2ccc(Oc3nc(C)nc4sc(-c5ccccc5)cc34)cc2)cc1OC	none
COc1cc2c(=O)n(Cc3ccccc3)c(=O)n(CC(=O)NCCc3ccccc3)c2cc1OC	Myeloid diff MLP active | Myeloid diff CP1 inactive | GFP autofluor inactive
COc1ccc(S(=O)(=O)N2CCCC(C(=O)N3CCN(Cc4ccccc4)CC3)C2)cc1Cl (configuration not stated)	none (no result: T cell modulator)
N#Cc1c2nc3ccccc3nc2n2cc(NC(=O)c3ccc(F)cc3)ccc12	none (no result: T cell modulator) | Myeloid diff CP1 inactive | GFP autofluor inactive
CSc1ncnc2c1ncn2CCCN1CCN(Cc2c(C)cc(C)cc2C)CC1	none (no result: T cell modulator, DSG3 Ab inh)
COc1ccc(-n2c(=S)[nH]c3cc(C(=O)Nc4ccc(C)c(F)c4)ccc3c2=O)c(OC)c1	Myeloid diff MLP active (no result: DSG3 Ab inh) | Myeloid diff CP1 inactive | GFP autofluor inactive
CC(C(=O)NNS(=O)(=O)c1cccc(C(F)(F)F)c1)n1nnc(N2CCOCC2)n1 (configuration not stated)	Myeloid diff MLP active | Myeloid diff CP1 inactive | GFP autofluor inactive
COc1ccccc1C1N(c2ccc(Cl)cc2)C(=O)C2CCCN21 (configuration not stated)	Myeloid diff MLP active (no result: Vif imaging) | Myeloid diff CP1 active | GFP autofluor inactive
CN(C)S(=O)(=O)c1cccc(NC(=O)c2cccc(S(=O)(=O)N3CCCCCC3)c2)c1	Myeloid diff MLP active (no result: T cell modulator) | Myeloid diff CP1 inactive | GFP autofluor inactive
CN1OC[C@@H]2CN(C(=O)CCc3ccccc3)[C@H](c3cccc(Oc4ccccc4)c3)C[C@@H]21	none (no result: T cell modulator) | Myeloid diff CP1 inactive | GFP autofluor inactive
CC(C)(C)c1ccc(-n2ncc3c2CCCC3NC(=O)c2ccco2)cc1 (configuration not stated)	none (no result: T cell modulator)
Cc1ccc2c(c1)S/C(=C\c1cccc[n+]1C)N2CCO	Myeloid diff MLP active | Myeloid diff CP1 inactive | GFP autofluor 68
O=C(c1ccccc1)c1ccc(C(=O)N2CCN(c3ccccc3Cl)CC2)cc1	none (no result: Vif imaging) | Myeloid diff CP1 inactive | GFP autofluor inactive
CCSCCC(NC1=CC(=O)CC(C)(C)C1)C(=O)O (configuration not stated)	Myeloid diff MLP active | Myeloid diff CP1 inactive | GFP autofluor inactive
CC(SCCc1ccccn1)C(=O)O (configuration not stated)	none (no result: DSG3 Ab inh) | Myeloid diff CP1 inactive | GFP autofluor inactive
CCN(CC(=O)Nc1c(F)cccc1F)C(=O)c1ccc2c(=O)n3c(nc2c1)CCC3	none (no result: T cell modulator)
c1coc(C2Nc3ccccc3-c3nc4ccccc4n32)c1 (configuration not stated)	none | Myeloid diff CP1 inactive | GFP autofluor inactive
CCCCn1c(N)c(N(CC(C)C)C(=O)c2cc(-c3ccncc3)nc3ccccc23)c(=O)[nH]c1=O	Myeloid diff MLP active | Myeloid diff CP1 inactive | GFP autofluor inactive
COc1ccccc1N1CCN(CC(=O)Nc2ccccc2C(=O)NC(C)c2ccccc2)CC1 (configuration not stated)	none
CC(=O)c1sc(NC(=O)CCS(=O)(=O)c2ccc(C)cc2)nc1C	none | Myeloid diff CP1 inactive | GFP autofluor inactive
CC(C)n1c(=O)c2ccccc2n1Cc1cn(Cc2cccs2)nn1	none (no result: T cell modulator, DSG3 Ab inh)
O=C(O)Cn1cc(/C=N/Nc2ccc([N+](=O)[O-])cn2)c2ccccc21	none
CCOc1ccccc1-n1c(SCC(N)=O)nnc1-c1ccccc1	none | Myeloid diff CP1 inactive | GFP autofluor inactive
O=C(NCc1ccc2c(c1)OCO2)C1CCN(c2ncccn2)CC1	none | Myeloid diff CP1 inactive | GFP autofluor inactive
COc1cccc(CNC(=O)Nc2cccs2)c1	none
Cc1cccc(NC(=O)c2ccccc2SCc2ccc(F)cc2)n1	Myeloid diff MLP active | Myeloid diff CP1 inactive | GFP autofluor inactive
NC(=O)CC(NC(=O)Cc1ccc(Cl)cc1)c1ccc(NC2CCCCC2)c([N+](=O)[O-])c1 (configuration not stated)	none (no result: Vif imaging) | Myeloid diff CP1 inactive | GFP autofluor inactive
